Key:
Format in all cases: functional
CCRF-CEM = assay: Growth inhibition of human CCRF-CEM cells assessed as growth percentage at 10 uM incubated for 48 hrs by sulforhodamine B assay relative to control; conditions: read-out: Activity
How it was run: (§1)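 NCI-60 one-dose screen: cells in RPMI 1640 with 5% FBS and 2 mM L-glutamine, plated at 5,000–40,000 cells/well and preincubated 24 h at 37 °C, 5% CO2. Compound is added from a DMSO stock to a final 10 µM and incubated 48 h. Cells are TCA-fixed and stained with sulforhodamine B, read at 515 nm. Output is % growth versus untreated control, with a time-zero plate.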

DU-145 = assay: Growth inhibition of human DU145 cells assessed as growth percentage at 10 uM incubated for 48 hrs by sulforhodamine B assay relative to control; conditions: DU-145, 48 h, read-out: Activity; how it was run: as §1
TK-10 = assay: Growth inhibition of human TK10 cells assessed as growth percentage at 10 uM incubated for 48 hrs by sulforhodamine B assay relative to control; conditions: TK-10, 48 h, read-out: Activity
How it was run: (§2)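 NCI-60 single-dose screen. Cells were grown in RPMI 1640 with 5% FBS and 2 mM L-glutamine and plated at 5,000–40,000 cells/well. After an overnight preincubation at 37 °C in 5% CO2, compound was added at a final 10 µM from a DMSO stock, with DMSO/PBS controls. After 48 h, cells were TCA-fixed and stained with 0.4% SRB, and absorbance was read at 515 nm. Growth is given as a percentage of untreated control.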

NCI-H226 = assay: Growth inhibition of human NCI-H226 cells assessed as growth percentage at 10 uM incubated for 48 hrs by sulforhodamine B assay relative to control; conditions: NCI-H226, 48 h, read-out: Activity
How it was run: (§3)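 NCI-60 one-dose screen. Cells in RPMI 1640 with 5% FBS and 2 mM L-glutamine, seeded at 5,000–40,000 cells/well according to doubling time, and preincubated overnight at 37 °C, 5% CO2. A time-zero plate was TCA-fixed at drug addition. Compound from DMSO stock, final 10 µM, 48 h; DMSO vehicle controls. Fixation with TCA, 10% final (16% for suspension cells). SRB stain, Tris solubilization, A515. Result given as % growth versus untreated cells.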

MDA-MB-435 = assay: Growth inhibition of human MDA-MB-435 cells assessed as growth percentage at 10 uM incubated for 48 hrs by sulforhodamine B assay relative to control; conditions: MDA-MB-435, 48 h, read-out: Activity; how it was run: as §3
T47D = assay: Growth inhibition of human T47D cells assessed as growth percentage at 10 uM incubated for 48 hrs by sulforhodamine B assay relative to control; conditions: read-out: Activity; how it was run: as §2
UACC-62 = assay: Growth inhibition of human UACC62 cells assessed as growth percentage at 10 uM incubated for 48 hrs by sulforhodamine B assay relative to control; conditions: UACC-62, 48 h, read-out: Activity; how it was run: as §2
U-251 = assay: Growth inhibition of human U251 cells assessed as growth percentage at 10 uM incubated for 48 hrs by sulforhodamine B assay relative to control; conditions: U-251, 48 h, read-out: Activity; how it was run: as §2
K562 = assay: Growth inhibition of human K562 cells assessed as growth percentage at 10 uM incubated for 48 hrs by sulforhodamine B assay relative to control; conditions: K562, 48 h, read-out: Activity; how it was run: as §3
SNB-19 = assay: Growth inhibition of human SNB19 cells assessed as growth percentage at 10 uM incubated for 48 hrs by sulforhodamine B assay relative to control; conditions: SNB-19, 48 h, read-out: Activity; how it was run: as §2
KM12 = assay: Growth inhibition of human KM12 cells assessed as growth percentage at 10 uM incubated for 48 hrs by sulforhodamine B assay relative to control; conditions: KM12, 48 h, read-out: Activity; how it was run: as §3
OVCAR-8 = assay: Growth inhibition of human OVCAR8 cells assessed as growth percentage at 10 uM incubated for 48 hrs by sulforhodamine B assay relative to control; conditions: OVCAR-8, 48 h, read-out: Activity; how it was run: as §2
NCI-H522 = assay: Growth inhibition of human NCI-H522 cells assessed as growth percentage at 10 uM incubated for 48 hrs by sulforhodamine B assay relative to control; conditions: NCI-H522, 48 h, read-out: Activity; how it was run: as §3
HL-60(TB) = assay: Growth inhibition of human HL-60(TB) cells assessed as growth percentage at 10 uM incubated for 48 hrs by sulforhodamine B assay relative to control; conditions: HL-60, 48 h, read-out: Activity
How it was run: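 NCI-60 single-dose screen. Cells in RPMI 1640 with 5% FBS and 2 mM L-glutamine are plated at 5,000–40,000 cells/well and preincubated overnight at 37 °C, 5% CO2. Compound is added from a DMSO stock at 10 µM final for 48 h. Cells are TCA-fixed (suspension cells 16% final) and stained with SRB. Absorbance is read at 515 nm, and percentage growth is calculated against untreated controls with a time-zero plate.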

Hs-578T = assay: Growth inhibition of human Hs 578T cells assessed as growth percentage at 10 uM incubated for 48 hrs by sulforhodamine B assay relative to control; conditions: read-out: Activity; how it was run: as §3
IGROV-1 = assay: Growth inhibition of human IGROV1 cells assessed as growth percentage at 10 uM incubated for 48 hrs by sulforhodamine B assay relative to control; conditions: IGROV-1, 48 h, read-out: Activity; how it was run: as §3
M14 = assay: Growth inhibition of human M14 cells assessed as growth percentage at 10 uM incubated for 48 hrs by sulforhodamine B assay relative to control; conditions: M14, 48 h, read-out: Activity; how it was run: as §3
MOLT-4 = assay: Growth inhibition of human MOLT4 cells assessed as growth percentage at 10 uM incubated for 48 hrs by sulforhodamine B assay relative to control; conditions: MOLT-4, 48 h, read-out: Activity; how it was run: as §3
EKVX = assay: Growth inhibition of human EKVX cells assessed as growth percentage at 10 uM incubated for 48 hrs by sulforhodamine B assay relative to control; conditions: read-out: Activity; how it was run: as §1
MDA-MB-231 = assay: Growth inhibition of human MDA-MB-231 cells assessed as growth percentage at 10 uM incubated for 48 hrs by sulforhodamine B assay relative to control; conditions: MDA-MB-231, 48 h, read-out: Activity; how it was run: as §3
COLO 205 = assay: Growth inhibition of human COLO205 cells assessed as growth percentage at 10 uM incubated for 48 hrs by sulforhodamine B assay relative to control; conditions: COLO 205, 48 h, read-out: Activity; how it was run: as §1
MCF7 = assay: Growth inhibition of human MCF7 cells assessed as growth percentage at 10 uM incubated for 48 hrs by sulforhodamine B assay relative to control; conditions: MCF7, 48 h, read-out: Activity; how it was run: as §3
UO-31 = assay: Growth inhibition of human UO31 cells assessed as growth percentage at 10 uM incubated for 48 hrs by sulforhodamine B assay relative to control; conditions: UO-31, 48 h, read-out: Activity; how it was run: as §2
SK-MEL-2 = assay: Growth inhibition of human SK-MEL-2 cells assessed as growth percentage at 10 uM incubated for 48 hrs by sulforhodamine B assay relative to control; conditions: SK-MEL-2, 48 h, read-out: Activity; how it was run: as §2

SMILES: CC(=O)C1=C(C)NC(=S)NC1c1ccc2c(c1)OCO2 (racemic)
- growth at 10 µM (CCRF-CEM): 101%
- growth at 10 µM (DU-145): 111%
- growth at 10 µM (TK-10): 97.6%
- growth at 10 µM (NCI-H226): 102%
- growth at 10 µM (MDA-MB-435): 103%
- growth at 10 µM (T47D): 96.2%
- growth at 10 µM (UACC-62): 98.6%
- growth at 10 µM (U-251): 98.2%
- growth at 10 µM (K562): 98.6%
- growth at 10 µM (SNB-19): 98.9%
- growth at 10 µM (KM12): 109%
- growth at 10 µM (OVCAR-8): 103%
- growth at 10 µM (NCI-H522): 92.3%
- growth at 10 µM (HL-60(TB)): 96.4%
- growth at 10 µM (Hs-578T): 101%
- growth at 10 µM (IGROV-1): 104%
- growth at 10 µM (M14): 107%
- growth at 10 µM (MOLT-4): 98.8%
- growth at 10 µM (EKVX): 106%
- growth at 10 µM (MDA-MB-231): 104%
- growth at 10 µM (COLO 205): 109%
- growth at 10 µM (MCF7): 103%
- growth at 10 µM (UO-31): 81%
- growth at 10 µM (SK-MEL-2): 106%

SMILES: CC1=C(C(=O)OC(C)C)C(c2ccc3c(c2)OCO3)NC(=O)N1 (racemic)
- growth at 10 µM (CCRF-CEM): 113%
- growth at 10 µM (DU-145): 108%
- growth at 10 µM (TK-10): 98.8%
- growth at 10 µM (NCI-H226): 101%
- growth at 10 µM (MDA-MB-435): 110%
- growth at 10 µM (T47D): 101%
- growth at 10 µM (UACC-62): 94.9%
- growth at 10 µM (U-251): 100%
- growth at 10 µM (K562): 119%
- growth at 10 µM (SNB-19): 93.6%
- growth at 10 µM (KM12): 106%
- growth at 10 µM (OVCAR-8): 100%
- growth at 10 µM (NCI-H522): 91.1%
- growth at 10 µM (HL-60(TB)): 108%
- growth at 10 µM (Hs-578T): 102%
- growth at 10 µM (IGROV-1): 101%
- growth at 10 µM (M14): 104%
- growth at 10 µM (MOLT-4): 108%
- growth at 10 µM (EKVX): 96.1%
- growth at 10 µM (MDA-MB-231): 104%
- growth at 10 µM (COLO 205): 124%
- growth at 10 µM (MCF7): 96.5%
- growth at 10 µM (UO-31): 84.9%
- growth at 10 µM (SK-MEL-2): 108%

SMILES: CC1(C)CC(=O)C2=C(C1)NC(=O)NC2c1ccc2c(c1)OCO2 (racemic)
- growth at 10 µM (CCRF-CEM): 111%
- growth at 10 µM (DU-145): 107%
- growth at 10 µM (TK-10): 106%
- growth at 10 µM (NCI-H226): 109%
- growth at 10 µM (MDA-MB-435): 106%
- growth at 10 µM (T47D): 106%
- growth at 10 µM (UACC-62): 107%
- growth at 10 µM (U-251): 103%
- growth at 10 µM (K562): 108%
- growth at 10 µM (SNB-19): 108%
- growth at 10 µM (KM12): 108%
- growth at 10 µM (OVCAR-8): 104%
- growth at 10 µM (NCI-H522): 93.9%
- growth at 10 µM (HL-60(TB)): 97.6%
- growth at 10 µM (Hs-578T): 113%
- growth at 10 µM (IGROV-1): 97.9%
- growth at 10 µM (M14): 102%
- growth at 10 µM (MOLT-4): 95.9%
- growth at 10 µM (EKVX): 107%
- growth at 10 µM (MDA-MB-231): 111%
- growth at 10 µM (COLO 205): 125%
- growth at 10 µM (MCF7): 98.3%
- growth at 10 µM (UO-31): 84.6%
- growth at 10 µM (SK-MEL-2): 104%

SMILES: CC1=C(C(=O)OCC(C)C)C(c2ccc3c(c2)OCO3)NC(=S)N1 (racemic)
- growth at 10 µM (CCRF-CEM): 101%
- growth at 10 µM (DU-145): 109%
- growth at 10 µM (TK-10): 101%
- growth at 10 µM (NCI-H226): 97.1%
- growth at 10 µM (MDA-MB-435): 103%
- growth at 10 µM (T47D): 81.9%
- growth at 10 µM (UACC-62): 90.3%
- growth at 10 µM (U-251): 97.4%
- growth at 10 µM (K562): 90.7%
- growth at 10 µM (SNB-19): 103%
- growth at 10 µM (KM12): 99.1%
- growth at 10 µM (OVCAR-8): 102%
- growth at 10 µM (NCI-H522): 82.2%
- growth at 10 µM (HL-60(TB)): 101%
- growth at 10 µM (Hs-578T): 101%
- growth at 10 µM (IGROV-1): 97.9%
- growth at 10 µM (M14): 120%
- growth at 10 µM (MOLT-4): 89.1%
- growth at 10 µM (EKVX): 104%
- growth at 10 µM (MDA-MB-231): 118%
- growth at 10 µM (COLO 205): 123%
- growth at 10 µM (MCF7): 98.6%
- growth at 10 µM (UO-31): 89.4%
- growth at 10 µM (SK-MEL-2): 101%

Reference: ChEMBL document CHEMBL4406880, “Design, synthesis, and bioactivity of dihydropyrimidine derivatives as kinesin spindle protein inhibitors” (Bioorg Med Chem, 2019)
